Molecules are shown by their SMILES.

This passage reports inhibition, IC50 and Change results from ChEMBL document CHEMBL1125365, “Acyl-CoA:cholesterol O-acyl transferase (ACAT) inhibitors. 1. 2-(Alkylthio)-4,5-diphenyl-1H-imidazoles as potent inhibitors of ACAT” (J Med Chem, 1992).

The target in experiment [1] is T1, Sterol O-acyltransferase 1 (Rattus norvegicus) (UniProt O70536).
T1 sequence (whole entry): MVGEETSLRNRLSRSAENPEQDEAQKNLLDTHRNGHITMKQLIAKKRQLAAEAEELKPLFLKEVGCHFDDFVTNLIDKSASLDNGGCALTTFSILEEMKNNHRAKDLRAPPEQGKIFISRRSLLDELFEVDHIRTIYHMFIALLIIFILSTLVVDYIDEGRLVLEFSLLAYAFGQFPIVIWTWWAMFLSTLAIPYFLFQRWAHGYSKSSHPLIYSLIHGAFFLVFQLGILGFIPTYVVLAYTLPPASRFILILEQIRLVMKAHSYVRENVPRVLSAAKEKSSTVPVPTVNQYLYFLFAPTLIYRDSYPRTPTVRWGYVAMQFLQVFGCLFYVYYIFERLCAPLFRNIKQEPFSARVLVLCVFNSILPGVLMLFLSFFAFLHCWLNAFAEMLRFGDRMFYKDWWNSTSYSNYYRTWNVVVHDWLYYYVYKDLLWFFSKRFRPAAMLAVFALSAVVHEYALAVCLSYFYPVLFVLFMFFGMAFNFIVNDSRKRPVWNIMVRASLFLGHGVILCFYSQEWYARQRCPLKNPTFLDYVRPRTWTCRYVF
Kind of experiment: Tested in vitro for acyl coenzyme A:cholesterol acyltransferase (ACAT) activity in rat liver microsome at a concentration of 1 micro g/mL. The format is microsomes. The procedure, abridged: (§1)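 Enzyme source was hepatic microsomes from cholesterol-fed rats, 60 μg microsomal protein per reaction, with 90 μM radiolabeled oleoyl-CoA. Cholesterol ester formed was separated by TLC and quantified by scintillation counting. Compounds were tested at a single fixed concentration of 1 or 10 μg/mL, and results were given as percent inhibition of enzyme activity.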
In general terms: Liver microsomes are vesicles of endoplasmic reticulum, rich in cytochrome P450 enzymes.

Experiment [2] has as its target T2, Sterol O-acyltransferase 1 (Rattus norvegicus, UniProt O70536).
T2 sequence (O70536 whole entry): T1 sequence (whole entry)
Kind of experiment: Inhibition of acyl coenzyme A:cholesterol acyltransferase (ACAT) activity in rat liver microsome. The format is microsomes. The procedure, abridged:
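The assay used rat hepatic microsomes from cholesterol-fed animals (60 μg protein) and 90 μM radiolabeled oleoyl-CoA. Cholesterol ester product was resolved by TLC and counted by scintillation. IC50 was the concentration inhibiting 50% of enzyme activity.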

For a further experiment, the system named is Rattus norvegicus. Kind of experiment: Tested in vivo for anti-hypercholesterolaemic activity in male Sprague-Dawley rat. It is filed as functional. The procedure, abridged:
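Compound was given at 0.03% w/w in the diet (about 30 mg/kg/day). Basal-diet rats (n = 4) gave a baseline that was subtracted. Plasma cholesterol was measured enzymatically, and the result was expressed as percent change versus undosed controls.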

For experiment [3], the target named is T1, Sterol O-acyltransferase 1 (Rattus norvegicus). Kind of experiment: Tested in vitro for Acyl coenzyme A:cholesterol acyltransferase (ACAT) activity in rat liver microsome at a concentration of 1 micro g/mL.
For experiment [4] the target is unchanged. Kind of experiment: In vitro acyl coenzyme A:cholesterol acyltransferase (ACAT) activity in rat liver microsome at a concentration of 10 micro g/mL. It is filed as microsomes. The procedure, abridged:
as §1

`CC1(C)CC(=O)OC(CSc2nc(-c3ccccc3)c(-c3ccccc3)[nH]2)C1` (configuration not stated): the inhibition (usually the percentage by which the read-out fell short of the control) in experiment [1] is 94%. In experiment [2], the IC50 (commonly the midpoint of a concentration-inhibition curve) was 100 nM. Moreover, the Change with Rattus norvegicus is on record as -17%.

In the case of `c1ccc(-c2nc(SCC3CCCCO3)[nH]c2-c2ccccc2)cc1` (configuration not stated), in experiment [1], the inhibition is 92%. Also, in experiment [2], the IC50 came out at 210 nM. Besides, the Change in the experiment with Rattus norvegicus is recorded as -38%.

With `CO[C@]1(C)C[C@H](O)C[C@@H](CSc2nc(-c3ccccc3)c(-c3ccccc3)[nH]2)O1`, in experiment [3], the inhibition amounted to 85%.

Regarding `CCOC(CSc1nc(-c2ccccc2)c(-c2ccccc2)[nH]1)OCC`, in experiment [4], the inhibition was 99%. In addition, in experiment [2], the IC50 was 250 nM. Moreover, in the experiment with Rattus norvegicus, the Change was -37%.

`c1ccc(-c2nc(SCC3OCCO3)[nH]c2-c2ccccc2)cc1` returned an inhibition in experiment [1] of 98%. In addition, in experiment [2], the IC50 came out at 530 nM. Further, in the experiment on Rattus norvegicus, the Change is given as -29%.

`CCOC(CCSc1nc(-c2ccccc2)c(-c2ccccc2)[nH]1)OCC`: in experiment [1], the inhibition is 95%. Moreover, the IC50 in experiment [2] was determined as 69 nM. Moreover, the Change in the experiment with Rattus norvegicus came to 4%.

For the compound `c1ccc(-c2nc(SCCCC3OCCCO3)[nH]c2-c2ccccc2)cc1`, in experiment [1], the inhibition came out at 96%. Moreover, the IC50 in experiment [2] came out at 47 nM. Besides, the Change with Rattus norvegicus is recorded as -57%.

Turning to `CC1=CC(=O)OC(CSc2nc(-c3ccccc3)c(-c3ccccc3)[nH]2)C1` (configuration not stated), the inhibition in experiment [4] was 98%. This compound yielded an IC50 in experiment [2] of 200 nM. Further, in the experiment on Rattus norvegicus, the Change is 27%.

In experiment [1], `Cc1cccc(-c2nc(SC[C@H]3C[C@@](C)(O)CC(=O)O3)[nH]c2-c2cccc(C)c2)c1.Cc1cccc(-c2nc(SC[C@H]3C[C@](C)(O)CC(=O)O3)[nH]c2-c2cccc(C)c2)c1` registered an inhibition of 94%. Also, the IC50 in experiment [2] worked out at 64 nM. Besides, the Change in the experiment with Rattus norvegicus is recorded as -64%.

Regarding `CC(O)(CC(=O)OC(C)(C)C)CC(O)CSc1nc(-c2ccc(Cl)cc2)c(-c2ccc(Cl)cc2)[nH]1` (configuration not stated), the inhibition in experiment [4] stood at 97%. This compound also returned an IC50 in experiment [2] of 250 nM. The Change in the experiment on Rattus norvegicus was -53%.

On to `C[C@]1(O)CC(=O)OC(CSc2nc(-c3ccccc3)c(-c3ccccc3)[nH]2)C1` (some centres not stated), for which the inhibition in experiment [4] was 98%. In experiment [2], this compound yielded an IC50 of 140 nM. Further, in the experiment on Rattus norvegicus, the Change is given as -35%.

Regarding `C[C@@]1(O)CC(=O)OC(CSc2nc(-c3ccccc3)c(-c3ccccc3)[nH]2)C1` (some centres not stated), the inhibition in experiment [4] worked out at 98%. Also, 170 nM corresponded to half-maximal inhibition in experiment [2] (IC50). Further, the Change in the experiment with Rattus norvegicus is -105%.

With `c1ccc(-c2nc(SCC3CCCCC3)[nH]c2-c2ccccc2)cc1`, the inhibition in experiment [1] was found to be 95%. The compound also gave an IC50 in experiment [2] of 100 nM. Also, the Change in the experiment with Rattus norvegicus is given as -92%.
